Data on ten molecules can be found in ChEMBL document CHEMBL3227921, “Synthetic antagonists of in vivo responses by the rat uterus to oxytocin” (J Med Chem, 1979).

The test system of test [1] is Rattus norvegicus. Put plainly: Antioxytocic activity in iv dosed rat uterus pretreated with diethylstilbestrol compound treated 1 min prior to oxytocin injection. In kind it is functional, organism-based. Particulars: for Kb: read-out: pA2 (converted). In short, it runs like this:
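Anesthetized diethylstilbestrol-pretreated rats, modified Bisset uterus assay. Antagonist given intravenously 1 min before agonist. Read-out was integrated intrauterine pressure over 10 min after agonist injection. In vivo "pA2" estimated by the Dyckes et al. method; pA2 6.00 corresponds to 67 nmol/kg i.v. and 7.00 to 6.7 nmol/kg. Mean ± SE over assay groups.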

Test [2] deals with T1, Oxytocin receptor (Rattus norvegicus, UniProt P70536).
T1 sequence (P70536 whole entry): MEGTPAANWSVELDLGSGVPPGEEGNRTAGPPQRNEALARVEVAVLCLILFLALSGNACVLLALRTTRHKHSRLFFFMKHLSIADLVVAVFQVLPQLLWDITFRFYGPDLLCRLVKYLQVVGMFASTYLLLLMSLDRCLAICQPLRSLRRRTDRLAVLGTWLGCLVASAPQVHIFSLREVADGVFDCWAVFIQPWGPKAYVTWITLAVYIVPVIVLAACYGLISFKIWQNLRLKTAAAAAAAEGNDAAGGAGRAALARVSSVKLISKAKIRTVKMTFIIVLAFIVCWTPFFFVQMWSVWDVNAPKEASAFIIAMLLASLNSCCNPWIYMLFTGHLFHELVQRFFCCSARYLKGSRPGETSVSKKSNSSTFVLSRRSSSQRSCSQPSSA
Put plainly: Antagonist activity at oxytocin receptor in rat uterus pretreated with diethylstilbestrol compound treated 1 min prior to oxytocin addition in presence of 0.5 mM Mg2+. In kind it is tissue-based. The note with it: read-out: pA2 (converted). The procedure, abridged:
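Uterine horns from rats pretreated with diethylstilbestrol, bathed in Munsick's solution containing 0.5 mM Mg2+. Isometric contractions recorded, with antagonist added 1 min ahead of agonist. Schild pA2 taken as negative log molar antagonist concentration reducing the 2x-agonist response to the x-unit response without antagonist. Mean ± SE, number of assay groups given.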

Test [3] has as its target T1, Oxytocin receptor. Briefly: Antagonist activity at oxytocin receptor in rat uterus pretreated with diethylstilbestrol compound treated 1 min prior to oxytocin addition. The test is classed as tissue-based. Particulars: read-out: pA2 (converted). The procedure, abridged: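 Isolated uterine horns from diethylstilbestrol-pretreated rats suspended in Munsick's solution without Mg2+. Isometric contractions recorded. Antagonist added to bath 1 min before agonist. pA2 calculated by Schild's method: negative log of the molar antagonist concentration that reduces the response to 2x units of agonist to the response to x units without antagonist. Mean ± SE over assay groups.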

Test [4] can be described thus: (§1) Antagonist activity at rat vasopressin receptor. In short, it runs like this: (§2)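 Anesthetized rats, vasopressor responses recorded per Dekanski. Antagonist injected 1 min before agonist. In vivo "pA2" estimated by the method of Dyckes et al., which assumes a volume of distribution for the injected antagonist. Mean ± SE over assay groups.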
Test [5] deals with T2, Oxytocin receptor (Rattus norvegicus) (UniProt P70536).
T2 sequence (whole entry): T1 sequence (P70536 whole entry)
Briefly: Partial agonist activity at oxytocin receptor in rat uterus pretreated with diethylstilbestrol compound treated 1 min prior to oxytocin addition in presence of 0.5 mM Mg2+.

Test [6] is filed under the species Rattus norvegicus. The test is described as §1. In short, it runs like this:
as §2

Activity calls are given as the source filed them. The calls are words filed in the database; no cut-off is given here. Numbered stars: 1 amine (or outer) side, 2 acyl side, 3 side chain; on linkers, the order of the positions; unused ones are H or OH. Bridge positions count the residues as written; N and C are the ends. Square brackets hold non-standard residues; d marks the D form. Peptide text beside a SMILES is read from it. * marks the point of attachment. X1 = O=C(CC1(S[*:2])CCCCC1)[*:1]; X3 = CCC(CC)(CC(=O)[*:1])S[*:2]; X2 = CC(C)(CC(=O)[*:1])S[*:2]; X4 = NC(=O)NC(=O)CN*; Mpa = O=C(O)CCS

By pA2 is commonly meant the negative logarithm of the molar antagonist concentration that doubles the agonist concentration needed for the same response. Low readings indicate lower antagonist potency, high ones higher antagonist potency.

In the case of `CC[C@H](C)[C@@H]1NC(=O)[C@H](Cc2ccc(O)cc2)NC(=O)CC(CC)(CC)SSC[C@@H](C(=O)N2CCC[C@H]2C(=O)N[C@@H](CC(C)C)C(=O)NCC(N)=O)NC(=O)[C@H](CC(N)=O)NC(=O)[C@H]([C@@H](C)O)NC1=O` (YITNCPLG-NH2; linker N-5 via X3), the Kb in the test on Rattus norvegicus [1] is 0.339 µM; at Oxytocin receptor [2], 0.0437 µM; at Oxytocin receptor [3], 0.0191 µM. The same molecule displayed a pA2 in test [4] of 6.3.

Regarding `CC[C@H](C)[C@@H]1NC(=O)[C@H](Cc2ccc(O)cc2)NC(=O)CC(C)(C)SSC[C@@H](C(=O)N2CCC[C@H]2C(=O)N[C@@H](CC(C)C)C(=O)NCC(N)=O)NC(=O)[C@H](CC(N)=O)NC(=O)[C@H]([C@@H](C)O)NC1=O` (YITNCPLG-NH2; linker N-5 via X2), the Kb with Rattus norvegicus [1] was 0.49 µM; at Oxytocin receptor [2] it was 0.589 µM; at Oxytocin receptor [3], 0.0302 µM. In test [4], this molecule came in with a pA2 of 6.67. Further, the outcome in test [5] was Active.

In the case of `CC[C@H](C)[C@@H]1NC(=O)[C@H](Cc2ccc(OC)cc2)NC(=O)CCSSC[C@@H](C(=O)N2CCC[C@H]2C(=O)N[C@@H](CC(C)C)C(=O)NCC(=O)NC(N)=O)NC(=O)[C@H](CC(N)=O)NC(=O)[C@H](CCC(N)=O)NC1=O` ([Mpa]Y(Me)IQNCPL-X4; disulfide 1-6), the outcome in the test with Rattus norvegicus [1] and in the test listed under Rattus norvegicus [6] was Active. Besides, the Kb on Oxytocin receptor [2] is 0.245 µM; at Oxytocin receptor [3] it was 0.126 µM.

Take `CC[C@H](C)[C@@H]1NC(=O)[C@H](Cc2ccc(O)cc2)NC(=O)CC2(CCCCC2)SSC[C@@H](C(=O)N2CCC[C@H]2C(=O)N[C@@H](CC(C)C)C(=O)NCC(N)=O)NC(=O)[C@H](CC(N)=O)NC(=O)[C@H](CCC(N)=O)NC1=O` (YIQNCPLG-NH2; linker N-5 via X1): the Kb in the test with Rattus norvegicus [1] was 0.224 µM; at Oxytocin receptor [2] it was 0.0708 µM; on Oxytocin receptor [3], 0.0245 µM.

For the molecule `CC[C@H](C)[C@@H]1NC(=O)[C@H](Cc2ccc(O)cc2)NC(=O)CC2(CCCCC2)SSC[C@@H](C(=O)N2CCC[C@H]2C(=O)N[C@@H](CC(C)C)C(=O)NCC(N)=O)NC(=O)[C@H](CC(N)=O)NC(=O)[C@H]([C@@H](C)O)NC1=O` (YITNCPLG-NH2; linker N-5 via X1), the Kb in the test with Rattus norvegicus [1] was 0.115 µM; at Oxytocin receptor [2], 0.0155 µM; on Oxytocin receptor [3], 0.0123 µM. In addition, in test [4], the pA2 is on record as 5.86.

As for `CC[C@H](C)[C@@H]1NC(=O)[C@H](Cc2ccc(OC)cc2)NC(=O)CC(C)(C)SSC[C@@H](C(=O)N2CCC[C@H]2C(=O)N[C@@H](CC(C)C)C(=O)NCC(N)=O)NC(=O)[C@H](CC(N)=O)NC(=O)[C@H](CCC(N)=O)NC1=O` (Y(Me)IQNCPLG-NH2; linker N-5 via X2), the results for the Kb in the test on Rattus norvegicus [1], on Oxytocin receptor [2] and at Oxytocin receptor [3] were 0.138 µM, 0.0158 µM and 0.0174 µM, respectively. Besides, the pA2 in test [4] is on record as 7.59.

`CC[C@H](C)[C@@H]1NC(=O)[C@H](Cc2ccc(O)cc2)NC(=O)CC(C)(C)SSC[C@@H](C(=O)N2CCC[C@H]2C(=O)N[C@@H](CC(C)C)C(=O)NCC(N)=O)NC(=O)[C@H](CC(N)=O)NC(=O)[C@H](CCC(N)=O)NC1=O` (YIQNCPLG-NH2; linker N-5 via X2): at Oxytocin receptor [2], the Kb is 2.34 µM. In addition, the result in test [5] was Active.

As to `COc1ccc(C[C@@H]2NC(=O)CC(C)(C)SSC[C@@H](C(=O)N3CCC[C@H]3C(=O)N[C@@H](CCCN=C(N)N)C(=O)NCC(N)=O)NC(=O)[C@H](CC(N)=O)NC(=O)[C@H](CCC(N)=O)NC(=O)[C@H](Cc3ccccc3)NC2=O)cc1` (Y(Me)FQNCPRG-NH2; linker N-5 via X2), the Kb at Oxytocin receptor [3] was 0.0245 µM.

In the case of `CC[C@H](C)[C@@H]1NC(=O)[C@H](Cc2ccc(O)cc2)NC(=O)CC(CC)(CC)SSC[C@@H](C(=O)N2CCC[C@H]2C(=O)N[C@@H](CC(C)C)C(=O)NCC(N)=O)NC(=O)[C@H](CC(N)=O)NC(=O)[C@H](CCC(N)=O)NC1=O` (YIQNCPLG-NH2; linker N-5 via X3), the Kb was 0.631 µM in the test with Rattus norvegicus [1], 0.151 µM at Oxytocin receptor [2] and 0.0282 µM at Oxytocin receptor [3]. The molecule also came in with a pA2 in test [4] of 6.83.

Consider `CC[C@H](C)[C@@H]1NC(=O)[C@H](Cc2ccc(OC)cc2)NC(=O)CC(C)(C)SSC[C@@H](C(=O)N2CCC[C@H]2C(=O)N[C@@H](CC(C)C)C(=O)NCC(N)=O)NC(=O)[C@H](CC(N)=O)NC(=O)[C@H]([C@@H](C)O)NC1=O` (Y(Me)ITNCPLG-NH2; linker N-5 via X2), for which the Kb is 0.145 µM in the test with Rattus norvegicus [1], 0.0162 µM at Oxytocin receptor [2] and 0.0229 µM on Oxytocin receptor [3]. The pA2 in test [4] amounted to 7.32.
